Source: PubChem
In the library only some 3.7% were active in any assay of this set; here they are far more common.
Furin inh: human furin inhibition | purified furin, fluorogenic substrate cleavage | P09958 | inhibition, % at 20 µM or 30 µM | AID 463115 | 0.061% of 220,000 active; in the data active = inhibition above about 25%
NPY1 pot ag: human NPY-Y1 potentiation or agonism, primary screen; P25929; NPY-Y1 expressing cells, potentiator/agonist activation; activation, % at 3.6 µM; 0.37% of 220,000 active; in the data active = activation above about 33%, passing the limit was not always enough;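 also: cells stimulated with NPY at EC10 then isoproterenol at EC100; 0% = low agonist plus stimulus and 100% = saturating agonist plus stimulus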
NPY Y2 blocker: blocks the human neuropeptide Y Y2 receptor; NPY-Y2 expressing cells, antagonist mode; AID 793; 0.99% of 140,000 active; P49146; inhibition, % at 2.7 µM; in the data active = inhibition above about 17%;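 also: 0% = vehicle with agonist challenge and 100% = reference antagonist with challenge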
NPY-Y1 antag: antagonists of human neuropeptide Y receptor Y1 | P25929 | HEK293-CNG Y1 cells, membrane potential fluorescence; NPY at EC95, then isoproterenol | inhibition, % at 3.6 µM | 1% of 200,000 active | AID 1040;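 active = inhibition above the campaign mean inhibition of all tested compounds plus 3 SD, cut at about 20% in these data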;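 also: 0% = DMSO wells given NPY plus isoproterenol and 100% = isoproterenol alone without NPY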
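Assay system: HEK293 cells with Y1 receptor plus CNG channel | Probe or stimulus: NPY (25 nM), isoproterenol (1 µM), Ro 20-1724 (25 µM) | Timing: Compound incubation 1 h at room temperature, readout 45 min post-stimulation | Measured by: Membrane-potential fluorescent dye readout | Benchmarks: High control isoproterenol alone, low control NPY with isoproterenol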
KCC2 mod: modulators of human KCC2 chloride dependent transport. Q9H2X9. 2.2% of 190,000 active. KCC2 cells, thallium flux FluoZin-2 fluorescence. B-score of Tl+ flux slope (higher = more flux/activation; lower = inhibition) at 10 µM;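 active = thallium flux slope and its plate-corrected score both differing from the plate sample mean at a set confidence after two filtering rounds, in either direction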;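 also: slope of fluorescence scaled to starting intensity during 10 to 20 s after thallium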
NPY-Y2 PAM-ag: potentiators or agonists of human neuropeptide Y receptor Y2 | activation, % at 3.6 µM | P49146 | AID 1359 | 0.45% of 220,000 active | cells expressing NPY-Y2, potentiator/agonist read-out; in the data active = activation above about 27%;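 also: cells stimulated with NPY near EC25 plus isoproterenol at EC100; 0% = vehicle plus submaximal agonist and 100% = vehicle plus saturating agonist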
* = called active by the depositor; nt = not tested or not shown.

SMILES	Furin inh	NPY1 pot ag	NPY Y2 blocker	NPY-Y1 antag	KCC2 mod	NPY-Y2 PAM-ag
c1ccc(CN2c3ccccc3-c3nc4ccccc4n3C2c2ccccn2)cc1 (configuration not stated)	-25	-17	19*	37*	-1.1	-9
CC1C(C(=O)Nc2ccccc2)CCCC1(C)C(=O)O (configuration not stated)	-2	29	-1	-1	0.59	-6
COC(=O)CNC(c1ccccc1)c1cc(C)ccc1NC(=O)c1cccc(Cl)c1 (configuration not stated)	-32	-27	17*	28*	-0.89	-6
CCOC(=O)N1CCN(S(=O)(=O)c2ccc(C(=O)Nc3ccc4c(c3)C(=O)NC4=O)cc2)CC1	-29	3	3	0	0.18	11
O=C1S/C(=C\c2ccc(O)c([N+](=O)[O-])c2)C(=O)N1c1ccccc1Cl	-10	27	nt	0	-3.5*	-17
CCOc1cc(C(=O)N/N=C\c2cn(CC)nc2C)cc(OCC)c1OCC	-16	-15	1	2	-0.66	-12
CCN1CCN(C(=O)CN(C)S(=O)(=O)c2ccc(OC)c(C)c2)CC1	-27	9	2	4	nt	-5
O=C(NC(=S)Nc1cccc(C(F)(F)F)c1)c1csnn1	-2	-7	nt	1	59*	-7
Cc1ccc(C2CC2c2n[nH]c(=S)n2-c2ccc(C)cc2)cc1 (configuration not stated)	6	-27	5	5	21*	-12
O=c1[nH]n2c(=O)c3c([nH]c2c1N=Nc1cccc(C(F)(F)F)c1)CCCC3	25	-18	-1	-5	-2.1	5
CCOc1ccc(Oc2c(/C=N/NC(=O)COc3ccccc3OC)c(C)nn2-c2ccccc2)cc1	-3	-15	26*	30*	0.87	-17
C/C(N)=C(/C#N)C(=O)CSc1ncnc2ccccc12	-15	94*	9	-11	1.4	98*
CCCCn1c(-c2csc3c2CCC(C)C3)n[nH]c1=S (configuration not stated)	-7	-3	7	5	22*	-4
NC(=S)N/N=C1/CCSc2ccc3ccccc3c21	-6	-25	nt	3	4.4*	-13
Cc1ccc(C)c(N(CC(=O)NC2CCCC2)C(=O)c2oc(C(C)(C)C)cc2C)c1	-7	-3	20*	27*	nt	0
CCN(CC)S(=O)(=O)c1ccc(NC(=O)COC(=O)c2ccc(NC(=O)CC#N)cc2)cc1	-5	-12	nt	-2	-0.26	1
O=C(c1nc2ccccn2c1CN1CCN(c2ccccc2O)CC1)N1CCCC1	-14	3	nt	-2	0.35	19
O=C(C1CCN(S(=O)(=O)c2cccc3cccnc23)CC1)N1CCN(c2ccccn2)CC1	-15	18	0	-5	nt	4
O=C(c1cnccn1)N(Cc1ccco1)C1(C(=O)NC2CCCC2)CCCCC1	-5	4	33*	42*	0.16	-3
CCOC(=O)C1=C(N)OC2=C(C(=O)CC(C)(C)C2)C1c1ccco1 (configuration not stated)	-23	-8	2	1	-1.1	-14
O=C(O)c1cn(-c2ccccc2)nc1-c1ccc(Cl)cc1	-3	-16	6	4	-3.8*	-10
CCC(CC)NCC(O)COc1ccc(Br)cc1 (configuration not stated)	-6	-13	nt	3	-2.4	1
O=C(Nc1nc2c(s1)CN(Cc1ccccc1)CC2)C1CCC1	-24	9	nt	-6	-2.3	2
Cc1ccc(-c2nc(C#N)c(NCc3cccc4c3OCO4)o2)cc1	2	-20	22*	28*	-0.0095	-31
O=C(NC(=S)N1CCN(c2ccc([N+](=O)[O-])cc2)CC1)c1ccc(F)cc1	-4	-7	4	-6	25*	1
S=c1[nH]nc(-c2cccnc2)n1/N=C/c1cccs1	-13	-12	1	-2	0.068	7
COc1ccc(NC(=O)c2cccnc2N2CCCCC2)cc1	-14	-4	0	-2	1.7	25
O=C(O)CC/C(=N\NC(=O)c1ccccc1Br)c1ccccc1	-17	-12	2	4	1.2	-4
COc1ccc(-c2csc(NC(=O)COC(=O)C3=COCCO3)n2)cc1	-18	0	nt	-7	1.5	-2
